Laboratory results from ChEMBL document CHEMBL1153373, “Effect of ring size on conformation and biological activity of cyclic cationic antimicrobial peptides” (J Med Chem, 2009).
≈ marks a conversion by molar mass, not a printed value. Square brackets hold non-standard residues; d marks the D form. Peptide text beside a SMILES is read from it. Orn = NCCC[C@H](N)C(=O)O

How the values were obtained:
[1] = test system: Klebsiella pneumoniae; assay: Antimicrobial activity against Klebsiella pneumoniae after 24 hrs by standard microtiter dilution method; format: functional
[2] = Therapeutic index, ratio of hemolytic activity in human RBC to MIC for Candida albicans; conditions: human red blood cells (RBC), read-out: TI
[3] = test system: Serratia marcescens; assay: Antimicrobial activity against Serratia marcescens after 24 hrs by standard microtiter dilution method; format: functional
[4] = test system: Staphylococcus aureus; assay: Antimicrobial activity against Staphylococcus aureus after 24 hrs by standard microtiter dilution method; format: functional
[5] = Toxicity in human RBC assessed as fold reduction in hemolytic activity at 100 ug/ml after 24 hrs relative to control; format: cell-based; conditions: erythrocyte
[6] = Therapeutic index, ratio of hemolytic activity in human RBC to MIC for Pseudomonas aeruginosa; conditions: human red blood cells (RBC), read-out: TI
[7] = Therapeutic index, ratio of hemolytic activity in human RBC to MIC for Stenotrophomonas maltophilia; conditions: human red blood cells (RBC), read-out: TI
[8] = test system: Candida albicans; assay: Antimicrobial activity against Candida albicans after 24 hrs by standard microtiter dilution method; format: functional
In short: (§1)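 Fungal MICs were determined by standard microtitre dilution, taken as the lowest peptide concentration inhibiting growth after 24 h incubation at 37 °C.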

[9] = test system: Acinetobacter calcoaceticus; assay: Antimicrobial activity against Acinetobacter calcoaceticus after 24 hrs by standard microtiter dilution method; format: functional
[10] = test system: Streptococcus pyogenes; assay: Antimicrobial activity against Streptococcus pyogenes after 24 hrs by standard microtiter dilution method; format: functional
[11] = test system: Pseudomonas aeruginosa; assay: Antimicrobial activity against Pseudomonas aeruginosa after 24 hrs by standard microtiter dilution method; format: functional
[12] = test system: Cryptococcus neoformans; assay: Antimicrobial activity against Cryptococcus neoformans after 24 hrs by standard microtiter dilution method; format: functional; in short: as §1
[13] = Therapeutic index, ratio of hemolytic activity in human RBC to MIC for Streptococcus pneumoniae; conditions: human red blood cells (RBC), read-out: TI
[14] = Therapeutic index, ratio of hemolytic activity in human RBC to MIC for Staphylococcus epidermidis; conditions: human red blood cells (RBC), read-out: TI
[15] = Therapeutic index, ratio of hemolytic activity in human RBC to MIC for Acinetobacter calcoaceticus; conditions: human red blood cells (RBC), read-out: TI
[16] = Therapeutic index, ratio of hemolytic activity in human RBC to MIC for Corynebacterium jeikeium; conditions: human red blood cells (RBC), read-out: TI
[17] = Therapeutic index, ratio of hemolytic activity in human RBC to MIC for Streptococcus pyogenes; conditions: human red blood cells (RBC), read-out: TI
[18] = test system: Escherichia coli; assay: Antimicrobial activity against Escherichia coli after 24 hrs by standard microtiter dilution method; format: functional
[19] = Therapeutic index, ratio of hemolytic activity in human RBC to MIC for Enterococcus faecalis; conditions: human red blood cells (RBC), read-out: TI
[20] = Therapeutic index, ratio of hemolytic activity in human RBC to MIC for Klebsiella pneumoniae; conditions: human red blood cells (RBC), read-out: TI
[21] = test system: Streptococcus mitis; assay: Antimicrobial activity against Streptococcus mitis after 24 hrs by standard microtiter dilution method; format: functional
[22] = Therapeutic index, ratio of hemolytic activity in human RBC to MIC for Enterobacter cloacae; conditions: human red blood cells (RBC), read-out: TI
[23] = test system: Enterococcus faecalis; assay: Antimicrobial activity against Enterococcus faecalis after 24 hrs by standard microtiter dilution method; format: functional
[24] = test system: Corynebacterium jeikeium; assay: Antimicrobial activity against Corynebacterium jeikeium after 24 hrs by standard microtiter dilution method; format: functional
[25] = test system: Stenotrophomonas maltophilia; assay: Antimicrobial activity against Stenotrophomonas maltophilia after 24 hrs by standard microtiter dilution method; format: functional
[26] = Therapeutic index, ratio of hemolytic activity in human RBC to MIC for Escherichia coli; conditions: human red blood cells (RBC), read-out: TI
[27] = Toxicity in human RBC assessed as hemolytic activity at 100 ug/ml after 24 hrs relative to control; format: cell-based, Erythrocyte; conditions: human red blood cells (RBC), read-out: Activity
In short: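 Human erythrocytes in saline were exposed to peptide at 100 µg/mL for 24 h at 37 °C. Result is expressed as percent hemolysis.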

[28] = Therapeutic index, ratio of hemolytic activity in human RBC to MIC for Cryptococcus neoformans; conditions: human red blood cells (RBC), read-out: TI
[29] = Therapeutic index, ratio of hemolytic activity in human RBC to MIC for Serratia marcescens; conditions: human red blood cells (RBC), read-out: TI
[30] = Therapeutic index, ratio of hemolytic activity in human RBC to MIC for Staphylococcus aureus; conditions: human red blood cells (RBC), read-out: TI
[31] = test system: Enterobacter cloacae; assay: Antimicrobial activity against Enterobacter cloacae after 24 hrs by standard microtiter dilution method; format: functional
[32] = test system: Streptococcus pneumoniae; assay: Antimicrobial activity against Streptococcus pneumoniae after 24 hrs by standard microtiter dilution method; format: functional
[33] = test system: Staphylococcus epidermidis; assay: Antimicrobial activity against Staphylococcus epidermidis after 24 hrs by standard microtiter dilution method; format: functional
[34] = Therapeutic index, ratio of hemolytic activity in human RBC to MIC for Streptococcus mitis; conditions: human red blood cells (RBC), read-out: TI

Compound | MIC [1] | selectivity ratio [2] | MIC [3] | MIC [4] | Activity [5] | selectivity ratio [6] | selectivity ratio [7] | MIC [8] | MIC [9] | MIC [10] | MIC [11] | MIC [12] | selectivity ratio [13] | selectivity ratio [14] | selectivity ratio [15] | selectivity ratio [16] | MIC [21] | selectivity ratio [22] | MIC [23] | MIC [25] | other results
CC(C)C[C@@H]1NC(=O)[C@H](CCCCN)NC(=O)[C@H](C(C)C)NC(=O)[C@@H]2CCCN2C(=O)[C@@H](Cc2ccc(O)cc2)NC(=O)[C@H](CC(C)C)NC(=O)[C@H](CCCCN)NC(=O)[C@H](C(C)C)NC(=O)[C@H](CCCCN)NC(=O)[C@H](CC(C)C)NC(=O)[C@@H]2CCCN2C(=O)[C@@H](Cc2ccc(O)cc2)NC(=O)[C@H](C(C)C)NC(=O)[C@H](CCCCN)NC1=O (cyclo(KLKV[dY]PLKVKL[dY]PV)) | 128 µg/mL (≈ 76.6 µM) | 2 | 256 µg/mL (≈ 153 µM) | 32 µg/mL (≈ 19.2 µM) | 1 | 2 | 2 | 64 µg/mL (≈ 38.3 µM) | 16 µg/mL (≈ 9.58 µM) | 1 µg/mL (≈ 0.599 µM) | 64 µg/mL (≈ 38.3 µM) | 2 µg/mL (≈ 1.2 µM) | – | – | – | – | – | – | – | – | –
CC(C)C[C@@H]1NC(=O)[C@H](CCCCN)NC(=O)[C@H](C(C)C)NC(=O)[C@@H]2CCCN2C(=O)[C@@H](Cc2ccc(O)cc2)NC(=O)[C@H](CC(C)C)NC(=O)[C@H](CCCCN)NC(=O)[C@H](C(C)C)NC(=O)[C@@H]2CCCN2C(=O)[C@@H](Cc2ccc(O)cc2)NC(=O)[C@H](CCCCN)NC1=O (cyclo(VKLK[dY]PVKL[dY]P)) | – | 16 | – | – | – | – | – | – | – | – | – | – | 255 | 128 | 255 | – | – | – | – | – | –
CC(C)C[C@@H]1NC(=O)[C@H](CCCN)NC(=O)[C@H](C(C)C)NC(=O)[C@@H]2CCCN2C(=O)[C@@H](Cc2ccccc2)NC(=O)[C@H](CC(C)C)NC(=O)[C@H](CCCN)NC(=O)[C@H](C(C)C)NC(=O)[C@@H]2CCCN2C(=O)[C@@H](Cc2ccccc2)NC1=O [GRAMICIDIN S] (cyclo(L[dF]PV[Orn]L[dF]PV[Orn])) | 16 µg/mL (≈ 14 µM) | 12 | 256 µg/mL (≈ 224 µM) | 2 µg/mL (≈ 1.75 µM) | 1 | 3 | 12 | 8 µg/mL (≈ 7.01 µM) | 8 µg/mL (≈ 7.01 µM) | 0.5 µg/mL (≈ 0.438 µM) | 32 µg/mL (≈ 28 µM) | 1 µg/mL (≈ 0.876 µM) | 100 | 50 | 12 | 25 | 0.5 µg/mL (≈ 0.438 µM) | 3 | 2 µg/mL (≈ 1.75 µM) | 8 µg/mL (≈ 7.01 µM) | selectivity ratio [17]: 200; MIC [18]: 16 µg/mL (≈ 14 µM); selectivity ratio [19]: 50; selectivity ratio [20]: 6; MIC [24]: 4 µg/mL (≈ 3.5 µM); selectivity ratio [26]: 6; hemolysis at 24 h, 100 ug/ml [27]: 100%; selectivity ratio [28]: 100; selectivity ratio [29]: 0.3; selectivity ratio [30]: 50; MIC [31]: 32 µg/mL (≈ 28 µM); MIC [32]: 1 µg/mL (≈ 0.876 µM); MIC [33]: 2 µg/mL (≈ 1.75 µM); selectivity ratio [34]: 200
CC(C)C[C@@H]1NC(=O)[C@H](CCCCN)NC(=O)[C@H](C(C)C)NC(=O)[C@@H]2CCCN2C(=O)[C@@H](Cc2ccc(O)cc2)NC(=O)[C@H](CC(C)C)NC(=O)[C@H](CCCCN)NC(=O)[C@H](C(C)C)NC(=O)[C@H](CCCCN)NC(=O)[C@H](CC(C)C)NC(=O)[C@H](CCCCN)NC(=O)[C@@H]2CCCN2C(=O)[C@@H](Cc2ccc(O)cc2)NC(=O)[C@H](C(C)C)NC(=O)[C@H](CCCCN)NC1=O (cyclo(VKLKV[dY]PKLKVKL[dY]P)) | – | – | – | – | – | – | – | – | – | – | – | – | – | – | – | – | – | 2 | – | – | –
CC(C)C[C@@H]1NC(=O)[C@H](CCCCN)NC(=O)[C@H](C(C)C)NC(=O)[C@@H]2CCCN2C(=O)[C@@H](Cc2ccc(O)cc2)NC(=O)[C@H](CC(C)C)NC(=O)[C@H](CCCCN)NC(=O)[C@H](C(C)C)NC(=O)[C@@H]2CCCN2C(=O)[C@@H](Cc2ccc(O)cc2)NC1=O (cyclo(KL[dY]PVKL[dY]PV)) | 32 µg/mL (≈ 26.6 µM) | – | – | – | 1 | 1 | – | – | – | – | – | 1 µg/mL (≈ 0.832 µM) | 100 | – | – | 100 | 1 µg/mL (≈ 0.832 µM) | – | 2 µg/mL (≈ 1.66 µM) | 16 µg/mL (≈ 13.3 µM) | selectivity ratio [28]: 100; MIC [32]: 1 µg/mL (≈ 0.832 µM); MIC [33]: 2 µg/mL (≈ 1.66 µM); selectivity ratio [34]: 100
CC(C)C[C@@H]1NC(=O)[C@H](CCCCN)NC(=O)[C@H](C(C)C)NC(=O)[C@@H]2CCCN2C(=O)[C@@H](Cc2ccc(O)cc2)NC(=O)[C@H](CC(C)C)NC(=O)[C@H](CCCCN)NC(=O)[C@H](C(C)C)NC(=O)[C@H](CCCCN)NC(=O)[C@H](CC(C)C)NC(=O)[C@@H]2CCCN2C(=O)[C@@H](Cc2ccc(O)cc2)NC(=O)[C@H](CCCCN)NC1=O (cyclo(VKLK[dY]PLKVKL[dY]P)) | – | – | – | – | – | – | – | – | – | – | – | – | – | – | – | – | – | 4 | – | – | selectivity ratio [29]: 2
